Rows were chosen to be rich in hits. Some 2.3% of all compounds tested hit in one or more screens of this group.
CHT allo act: allosteric activators of human choline transporter CHT; Q9GZV3; CHT-expressing cells, membrane potential dye, choline EC20; active compounds read high; LV-AA mutant CHT in HEK293 cells; B-score at 10 µM; 0.49% of 310,000 active; AID 488977;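 active = initial fluorescence not abnormally high and integrated response B-score, plate-corrected, over 3 SD above library mean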
DSG3 Ab inh: human desmoglein-3 autoantibody binding inhibition. DSG3-coupled beads, scFv-anti-DSG3-GFP binding, flow cytometry; active compounds read low. P32926. binding (percent of control), % at 10 µM. 0.48% of 310,000 active;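 active = binding more than 3 SD below its plate's average and above zero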;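 also: hits lower antibody fragment binding to DSG3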
GPR7 antag: antagonists of human GPR7 (neuropeptides B/W receptor 1) | P48145 | GPR7-expressing cells, fluorescence antagonist assay | inhibition, % at 4.4 µM | 1.1% of 290,000 active | AID 1861; in the data active = inhibition above about 16%, passing the limit was not always enough;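 also: cells stimulated with the agonist NPW; 0% = agonist with vehicle and 100% = vehicle without agonist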
Target sequence (P48145 whole entry, looked up): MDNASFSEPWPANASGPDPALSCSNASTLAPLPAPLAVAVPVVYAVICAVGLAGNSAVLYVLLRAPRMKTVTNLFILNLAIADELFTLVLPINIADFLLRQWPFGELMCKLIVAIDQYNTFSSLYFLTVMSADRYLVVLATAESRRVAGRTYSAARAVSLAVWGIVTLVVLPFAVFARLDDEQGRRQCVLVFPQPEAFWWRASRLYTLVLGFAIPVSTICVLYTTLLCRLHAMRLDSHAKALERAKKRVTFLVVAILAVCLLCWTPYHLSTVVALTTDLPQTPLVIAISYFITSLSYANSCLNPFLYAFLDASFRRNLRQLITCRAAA
pCIP destab: p/CIP protein destabilization; Q05BA5; F442A p/CIP-EGFP cells, EGFP fluorescence, 16 h; decrease of EGFP signal, % at 10 µM; 0.01% of 290,000 active;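 active = EGFP signal decrease of at least 30% at 10 µM or well 3 SD below plate mean, unless failing retest; inactive = the rest, including hits failing retest or dose response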
CHT inh: human CHT choline transport inhibition; Q9GZV3; CHT-expressing cells, membrane potential dye, choline response; active compounds read low; B-score at 10 µM; 0.86% of 310,000 active; AID 488975;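 active = B-score over 3 SD under the library average, and starting fluorescence ratio not unusually high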;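 also: choline stimulus applied at its EC90 after an EC20 pre-addition; B-score computed on integrated fluorescence ratio after choline addition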
T cell modulator: modulates CD8 T cell binding to vesicles; response (vesicle binding), % at 7 µM; 0.068% of 330,000 active; 2C CD8+ T cell-vesicle binding, flow cytometry; active compounds read low;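 active = response, share of CD8 T cells binding vesicles, and their 90th percentile fluorescence all below set limits, cut at about 80% in these data, passing the limit was not always enough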;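 also: values below 100% mean blocked vesicle binding to the CD8+ T cells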
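Incubation: binding step 1.5 h, 37 °C, antibody labelling 20 min, ice; system: murine 2C transgenic CD8+ T lymphocytes; technique: cytometric PE anti-B7-1 and Alexa647 anti-CD8 signals after 1% paraformaldehyde fixation; also added: QL9-charged Drosophila Ld/ICAM-1/B7-1 vesicles; control set: naked versus QL9-loaded vesicles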
CHT inh conf: human CHT inhibition, confirmatory screen. shares compounds with CHT inh. CHT-expressing cells, choline membrane potential dye; LV-to-AA substituted CHT, HEK293 cells. CHT activity remaining % of control (active compounds read low), % at 10 µM. 70% of 2,400 active. AID 493221;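 active = choline transporter activity left, mean of duplicates at 10 µM, below buffer-only control mean minus 3 SD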;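 also: depolarization triggered by choline at its EC90 following an EC20 pre-addition; 0% = hemicholinium-3 full block and 100% = buffer-only control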
HEK293 CHT ctr: activity in parental HEK293 cells lacking CHT | membrane potential ratio readout (active if shifted either direction beyond buffer ±3SD; no single direction) at 10 µM | shares compounds with CHT inh | 4% of 2,400 active | membrane potential dye, choline response; active = decrease or increase beyond buffer ±3SD;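 also: parental cells lack the transporter so any hit is non-specific; ratio is peak minus trough fluorescence over baseline after EC90 choline challenge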
Active calls of the source: *; i = inactive; . = no result shown.

SMILES | CHT allo act | DSG3 Ab inh | GPR7 antag | pCIP destab | CHT inh | T cell modulator | CHT inh conf | HEK293 CHT ctr
CC(=O)c1cccc(NC(=S)NC(=O)Cc2ccccc2)c1 | i | 99.5 | 0.5 | -6.6 | i | 224.0 | . | .
Nc1ccc(C2(c3ccc(N)cc3)C(=O)Nc3ccccc32)cc1 | i | 101.2 | -12.3 | 3.5 | -13.7* | 799.0 | -27.5%* | 8.97*
O=[N+]([O-])c1ccc(S(=O)(=O)Nc2nc(-c3ccccc3)cs2)cc1 | i | 111.4 | -11.9 | -13.2 | -5.6* | 248.4 | 58.2%* | i
Clc1ccc(Oc2ncnc3oc(-c4ccccc4)cc23)cc1 | i | 99.0 | -2.8 | -3.5 | i | 324.8 | . | .
CSc1ccc(CCNC(=O)CCc2nnc3ccc(N4CCCC4)nn23)cc1 | i | 106.3 | 0.9 | 2.0 | -5.29* | 798.7 | i | i
C[C@H](CO)N1C[C@H](C)[C@@H](CN(C)Cc2ccc(O)cc2)OCc2cnnn2CCCC1=O | . | 108.0 | . | . | . | . | . | .
CN(CC(=O)Nc1cccc(F)c1)C(=O)c1ccc2c(c1)CC(c1ccccc1)OC2=O (centres undefined) | . | 99.6 | . | . | . | . | . | .
O=c1cc(CNc2ccc(Br)cc2)nc2sccn12 | i | 99.4 | 8.2 | -8.1 | -5.4* | 354.3 | 59.2%* | i
O=C(CS(=O)(=O)c1ccccc1)Nc1ccccn1 | i | 87.1 | -11.7 | -14.3 | i | 517.4 | . | .
N#Cc1c(Cl)cccc1N1CCCC1 | i | . | -12.6 | -12.9 | -7.19* | 221.9 | 49.1%* | i
CC(=O)N(c1ccccc1)C(C(=O)c1ccccc1)c1ccccc1 (centres undefined) | . | 94.6 | . | . | . | . | . | .
O=C(NNc1nc(-c2ccccc2)cs1)c1ccccc1 | i | 93.3 | -7.1 | 0.9 | -7.79* | 375.2 | 61.8%* | i
COC(=O)c1ccc(COC(=O)C(CCS(C)(=O)=O)N2C(=O)c3ccccc3C2=O)cc1 (centres undefined) | i | 100.1 | -4.7 | -12.0 | -6.31* | 190.0 | i | i
CN(C)C(=O)N1CCN(S(=O)(=O)c2ccc3ccccc3c2)CC1 | i | 99.5 | -5.3 | -3.2 | -6.67* | 245.1 | 5.6%* | i
c1ccc(CNc2ccccn2)cc1 | i | 118.9 | -16.5 | -5.1 | i | 224.2 | . | .
Cn1c(=O)c2c(ncn2CC(=O)OCC(=O)c2ccc(OC(F)F)cc2OC(F)F)n(C)c1=O | . | 100.0 | . | . | . | . | . | .
Cc1cccc(C(=O)NC(=S)NNC(=O)c2cccs2)c1 | i | 84.3 | -7.6 | -8.6 | -10.1* | 415.2 | 35.6%* | i
CCCCC(=O)NNC(=S)NC(=O)c1ccc(C)cc1 | i | 106.8 | 8.6 | -6.2 | -9.05* | 399.6 | 30.0%* | i
CC(C)(C)NC(=O)CSc1ncnc2c1nnn2Cc1ccccc1Cl | i | 104.1 | 9.5 | 0.7 | -6.73* | 166.1 | i | i
c1ccc2sc(SCSc3nc4ccccc4s3)nc2c1 | i | 89.8 | -9.6 | 1.1 | i | 189.4 | . | .
Cc1ccc(S(=O)(=O)N2C[C@H]3N(C(=O)OC(C)C)N(C(=O)OC(C)C)C[C@H](OC(=O)NCC4CCCCC4)[C@@]3(O)C2)cc1 | . | 108.7 | . | . | . | . | . | .
COC(=O)CC1(C(=O)OC)Nc2cc(Cl)c(Cl)cc2S(=O)(=O)N1O (centres undefined) | . | 100.1 | . | . | . | . | . | .
CCOC(=O)c1nc(C)nc(Sc2n[nH]c(-c3ccc(C(C)(C)C)cc3)n2)c1C | i | 105.0 | 3.5 | -0.4 | i | 421.6 | . | .
C/C(=N\NC1=NCCN1)c1ccccc1 | i | 99.6 | -17.5 | -3.8 | -6.45* | 352.8 | 32.0%* | i
CCCCN(CCCC)c1cn[nH]c(=O)c1Cl | i | 114.0 | -12.0 | -8.5 | -6.58* | 125.4 | 66.3%* | i
Cc1cccn2c(=O)c(C=C(C#N)C#N)c(N3CCN(c4ccccc4)CC3)nc12 | i | 94.3 | 1.4 | -16.2 | i | 148.1 | . | .
